Experimental data as given in ChEMBL document CHEMBL5321217, “Identification of pyrrolo[3',4':3,4]cyclohepta[1,2-d][1,2]oxazoles as promising new candidates for the treatment of lymphomas” (Eur J Med Chem, 2023).
Activity calls are given as the source filed them. The calls are words filed in the database; no cut-off is given here.

Tests used:
[1] = system: CCRF-CEM; assay: Induction of cell cycle arrest in human CCRF-CEM cells assessed as reduction in accumulation of cells at S phase at 1 uM incubated for 24 hrs by PI staining based flow cytometry analysis; format: functional
How it was run: (§1)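 Seeding in 6-well plates, 2 mL medium: A549 5×10^4, CCRF-CEM 2.5×10^5, VL51 2.0×10^5. 24 h treatment, A549 detached with trypsin-EDTA. Cells fixed in 70% ice-cold ethanol, PI-labelled, analysed by flow cytometry. Mean of two independent experiments.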

[2] = system: A549; assay: Induction of cell cycle arrest in human A549 cells assessed as reduction in accumulation of cells at S phase at 1 uM incubated for 24 hrs by PI staining based flow cytometry analysis; format: functional; how it was run: as §1
[3] = system: SF-539; assay: Antiproliferative activity against human SF-539 cells assessed as growth inhibition incubated for 72 hrs by MTT assay; format: functional
[4] = system: UO-31; assay: Antiproliferative activity against human UO-31 cells assessed as growth inhibition incubated for 72 hrs by MTT assay; format: functional
[5] = system: MDA-MB-231; assay: Antiproliferative activity against human MDA-MB-231 cells assessed as growth inhibition incubated for 72 hrs by MTT assay; format: functional
[6] = system: CCRF-CEM; assay: Induction of cell cycle arrest in human CCRF-CEM cells assessed as accumulation of cells at G2/M phase at 1 uM incubated for 24 hrs by PI staining based flow cytometry analysis; format: functional; how it was run: as §1
[7] = system: NCI-H226; assay: Antiproliferative activity against human NCI-H226 cells assessed as growth inhibition incubated for 72 hrs by MTT assay; format: functional
[8] = system: K562; assay: Antiproliferative activity against human K562 cells assessed as growth inhibition incubated for 72 hrs by MTT assay; format: functional
[9] = system: A549; assay: Induction of cell cycle arrest in human A549 cells assessed as accumulation of cells at G2/M phase at 1 uM incubated for 24 hrs by PI staining based flow cytometry analysis; format: functional; how it was run: as §1
[10] = system: MDA-MB-468; assay: Antiproliferative activity against human MDA-MB-468 cells assessed as growth inhibition incubated for 72 hrs by MTT assay; format: functional
[11] = Antiproliferative activity against human HBL1 cells assessed as cell growth inhibition measured after 72 hrs by MTT assay; format: functional, cell-based; details: HBL1, 72 h
How it was run: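 Lymphoma cells in RPMI-1640 with 20% FBS, seeded at 5,000–10,000 cells/well depending on doubling time. Exposed for 72 h at 37 °C, 5% CO2 to a 1:2 serial dilution from 0 to 10 μM (DMSO ≤0.1%). MTT from a 5 mg/mL stock was added for 4 h, cells were lysed with 25% SDS, and A570 was read against medium-only blanks. IC50 from triplicate assays.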

[12] = system: SN12C; assay: Antiproliferative activity against human SN12C cells assessed as growth inhibition incubated for 72 hrs by MTT assay; format: functional
[13] = system: HT-29; assay: Antiproliferative activity against human HT-29 cells assessed as growth inhibition incubated for 72 hrs by MTT assay; format: functional
[14] = system: HL-60(TB); assay: Antiproliferative activity against human HL-60(TB) cells assessed as growth inhibition incubated for 72 hrs by […]; format: functional
How it was run: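 NCI 60-cell-line panel screen. […] Compounds were dissolved in DMSO as 10 mM stocks, and DMSO in the assays stayed at or below 0.1%.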

[15] = system: A549; assay: Induction of apoptosis in human A549 cells assessed as increase in apoptotic cells incubated for 48 hrs by annexin V-FITC and PI staining based flow cytometric analysis; format: functional, cell-based; details: dose 1-5 µM
How it was run: (§2)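 Cells exposed to several concentrations for 48 h, then stained with annexin V-FITC and PI and read by flow cytometry (FL1/FL3). Apoptotic cells = annexin V-positive plus annexin V/PI double-positive. Mean of three independent experiments.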

[16] = system: IGROV-1; assay: Antiproliferative activity against human IGROV-1 cells assessed as growth inhibition incubated for 72 hrs by MTT assay; format: functional
[17] = system: A498; assay: Antiproliferative activity against human A498 cells assessed as growth inhibition incubated for 72 hrs by MTT assay; format: functional
[18] = system: MOLT-4; assay: Antiproliferative activity against human MOLT-4 cells assessed as growth inhibition incubated for 72 hrs by MTT assay; format: functional
[19] = system: SR; assay: Antiproliferative activity against human SR cells assessed as growth inhibition incubated for 72 hrs by MTT assay; format: functional
[20] = system: COLO 205; assay: Antiproliferative activity against human COLO 205 cells assessed as growth inhibition incubated for 72 hrs by MTT assay; format: functional
[21] = system: M14; assay: Antiproliferative activity against human M14 cells assessed as growth inhibition incubated for 72 hrs by MTT assay; format: functional
[22] = system: HOP-62; assay: Antiproliferative activity against human HOP-62 cells assessed as growth inhibition incubated for 72 hrs by MTT assay; format: functional
[23] = system: SW-620; assay: Antiproliferative activity against human SW-620 cells assessed as growth inhibition incubated for 72 hrs by MTT assay; format: functional
[24] = system: NCI-H322M; assay: Antiproliferative activity against human NCI-H322M cells assessed as growth inhibition incubated for 72 hrs by MTT assay; format: functional
[25] = system: DU-145; assay: Antiproliferative activity against human DU-145 cells assessed as growth inhibition incubated for 72 hrs by MTT assay; format: functional
[26] = system: SNB-19; assay: Antiproliferative activity against human SNB-19 cells assessed as growth inhibition incubated for 72 hrs by MTT assay; format: functional
[27] = system: RPMI-8226; assay: Antiproliferative activity against human RPMI-8226 cells assessed as growth inhibition incubated for 72 hrs by MTT assay; format: functional
[28] = system: NCI/ADR-RES; assay: Antiproliferative activity against human NCI-ADR-RES cells assessed as growth inhibition incubated for 72 hrs by MTT assay; format: functional
[29] = system: CCRF-CEM; assay: Induction of apoptosis in human CCRF-CEM cells assessed as increase in apoptotic cells incubated for 48 hrs by annexin V-FITC and PI staining based flow cytometric analysis; format: functional, cell-based; details: dose 1-5 µM; how it was run: as §2
[30] = system: CAKI-1; assay: Antiproliferative activity against human CAKI-1 cells assessed as growth inhibition incubated for 72 hrs by MTT assay; format: functional
[31] = system: VL51; assay: Induction of mitochondrial membrane potential depolarization in human VL51 cells at 0.5 to 1 uM measured after 24 hrs by JC-1 fluorescent dye based flow cytometry analysis; format: functional, cell-based; details: dose 0.5-1 µM
How it was run: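 VL51 cells treated 24 h at 0.5 and 1.0 μM, labelled with JC-1, analysed by flow cytometry in FL1 and FL2 channels.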

[32] = system: HOP-92; assay: Antiproliferative activity against human HOP-92 cells assessed as growth inhibition incubated for 72 hrs by MTT assay; format: functional
[33] = system: KM12; assay: Antiproliferative activity against human KM12 cells assessed as growth inhibition incubated for 72 hrs by MTT assay; format: functional
[34] = system: OVCAR-5; assay: Antiproliferative activity against human OVCAR-5 cells assessed as growth inhibition incubated for 72 hrs by MTT assay; format: functional
[35] = system: NCI-H23; assay: Antiproliferative activity against human NCI-H23 cells assessed as growth inhibition incubated for 72 hrs by MTT assay; format: functional

SMILES | Activity [1] | Activity [2] | GI50 [3] [µM] | GI50 [4] [µM] | GI50 [5] [µM] | Activity [6] | GI50 [7] [µM] | GI50 [8] [µM] | Activity [9] | GI50 [10] [µM] | IC50 [11] [µM] | GI50 [12] [µM] | GI50 [13] [µM] | GI50 [14] [µM] | Activity [15] | GI50 [16] [µM] | GI50 [17] [µM] | GI50 [18] [µM] | GI50 [19] [µM] | GI50 [20] [µM] | other results
COc1ccc(Cn2cc3c(c2-c2cc(OC)c(OC)c(OC)c2)CCCc2cnoc2-3)cc1N | Active | Active | 0.4 | 0.69 | 1.15 | Active | 2.54 | 0.39 | Active | 0.65 | 0.5 | 0.84 | 0.42 | 0.3 | Dose-Dependent Effect | 1.56 | 0.36 | 0.65 | 0.36 | 0.38 | GI50 [21]: 0.48 µM; GI50 [22]: 0.69 µM; GI50 [23]: 0.43 µM; GI50 [24]: 0.84 µM; GI50 [25]: 0.84 µM; GI50 [26]: 0.81 µM; GI50 [27]: 0.61 µM; GI50 [28]: 0.6 µM; Activity [29]: Dose-Dependent Effect; GI50 [30]: 0.58 µM; Activity [31]: Active; GI50 [32]: 0.52 µM; GI50 [33]: 0.56 µM; GI50 [34]: 1.44 µM; GI50 [35]: 1.34 µM
COc1ccc(Cn2cc3c(c2-c2cc(OC)c(OC)c(OC)c2)CCCc2cnoc2-3)cc1 | Active | Active | 0.7 | 0.92 | 2.54 | Active | 1.99 | 0.42 | Active | 0.56 | 1 | 4.6 | 1.13 | 0.35 | Dose-Dependent Effect | 0.56 | 0.69 | 0.8 | 0.36 | 1.45 | GI50 [21]: 0.39 µM; GI50 [22]: 2.22 µM; GI50 [23]: 0.47 µM; GI50 [24]: 3.28 µM; GI50 [25]: 4.11 µM; GI50 [26]: 1.53 µM; GI50 [27]: 1.56 µM; GI50 [28]: 0.54 µM; Activity [29]: Dose-Dependent Effect; GI50 [30]: 0.49 µM; Activity [31]: Active; GI50 [32]: 1.27 µM; GI50 [33]: 0.69 µM; GI50 [34]: 3.72 µM; GI50 [35]: 2.62 µM
